Our source for the Activity and inhibition values is ChEMBL document CHEMBL2146419, “Effects of polyphenol compounds on influenza A virus replication and definition of their mechanism of action” (Bioorg Med Chem, 2012).

Calls of active or inactive are those of the source. The rule behind the calls is not given here.

Data set [1] relates to MDCK. Put plainly: Cytotoxicity against dog MDCK cells assessed as morphological alterations at 40 ug/mL incubated for 24 hrs followed by compound wash out measured after 24 hrs by microscopic analysis. The class given is cell-based, Canis lupus familiaris. The procedure, abridged:
(§1)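 Confluent MDCK monolayers plated at 2×10^5/ml were treated after 24 h with compound at 5–40 μg/ml and incubated a further 24 h. Assessed by microscopic examination of morphology, Trypan blue exclusion for viability, and cell counts for multiplication rate.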

Data set [2] relates to Influenza A virus. The data set is described as follows: Antiviral activity against Influenza virus A/Puerto Rico/8/34 H1N1 infected in dog MDCK cells at 20 ug/mL incubated for 2 hrs post-infection followed by compound washout measured after 24 hrs by hemagglutininating unit assay. The class given is functional, organism-based. The following applies: A/Puerto Rico/8/1934(H1N1). The method in brief:
(§2)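 Compound added to PR8-infected MDCK cells immediately after virus challenge, then removed at 2, 4, 6, 8 or 24 h p.i. Supernatant virus yield was measured by HAU at 24 h p.i. and expressed as a percentage of DMSO-treated control infected cells. Means of two experiments, each in duplicate.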

The test system of data set [3] is Influenza A virus. Put plainly: Antiviral activity against Influenza virus A/Puerto Rico/8/34 H1N1 infected in dog MDCK cells at 20 ug/mL incubated for 4 hrs post-infection followed by compound washout measured after 24 hrs by hemagglutininating unit assay. The class given is functional, organism-based. The note with it: A/Puerto Rico/8/1934(H1N1). The method in brief: as §2

Data set [4] deals with Influenza A virus. The data set is described as follows: Antiviral activity against Influenza virus A/Puerto Rico/8/34 H1N1 infected in dog MDCK cells at 20 ug/mL incubated for 6 hrs post-infection followed by compound washout measured after 24 hrs by hemagglutininating unit assay relative to control. The class given is functional, A/Puerto Rico/8/1934(H1N1). The procedure, abridged: as §2

In data set [5] the test system is Influenza A virus. Put plainly: Antiviral activity against Influenza virus A/Puerto Rico/8/34 H1N1 infected in dog MDCK cells at 20 ug/mL incubated for 8 hrs post-infection followed by compound washout measured after 24 hrs by hemagglutininating unit assay relative to control. The class given is functional, A/Puerto Rico/8/1934(H1N1). The procedure, abridged:
as §2

The test system of data set [6] is Influenza A virus. The data set is described as follows: Antiviral activity against Influenza virus A/Puerto Rico/8/34 H1N1 infected in dog MDCK cells at 20 ug/mL incubated for 24 hrs post-infection followed by compound washout measured after 24 hrs by hemagglutininating unit assay relative to control. The class given is functional, A/Puerto Rico/8/1934(H1N1). The method in brief:
as §2

The subject of data set [7] is Influenza A virus. The data set is described as follows: Antiviral activity against Influenza virus A/Puerto Rico/8/34 H1N1 infected in dog MDCK cells assessed as reduction in hemagglutininin expression at 20 ug/mL after 24 hrs by immunoblotting analysis relative to control. The class given is functional, A/Puerto Rico/8/1934(H1N1). On the set-up: scale not given: the % may be the effect or the level left. The procedure, abridged:
(§3)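 PR8-infected MDCK cells, untreated or treated, were lysed at 24 h. Homogenates were run on 12% gels under reducing conditions, blotted to nitrocellulose and probed with goat polyclonal anti-influenza antibodies. Densitometry was expressed as the ratio of each viral protein to actin, relative to untreated infected cells.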
A general note: Immunoblotting shows a protein as a band on a membrane.

In data set [8] the test system is Influenza A virus. Put plainly: Antiviral activity against Influenza virus A/Puerto Rico/8/34 H1N1 infected in dog MDCK cells assessed as reduction in nucleoprotein expression at 20 ug/mL after 24 hrs by immunoblotting analysis relative to control. The class given is functional, organism-based. The following applies: A/Puerto Rico/8/1934(H1N1). The procedure, abridged: as §3

Data set [9] relates to Influenza A virus. The data set is described as follows: Antiviral activity against Influenza virus A/Puerto Rico/8/34 H1N1 infected in dog MDCK cells assessed as reduction in neuraminidase expression at 20 ug/mL after 24 hrs by immunoblotting analysis relative to control. Further details: scale not given: the % may be the effect or the level left. The class given is functional, A/Puerto Rico/8/1934(H1N1). The method in brief: as §3

For data set [10], the system named is Influenza A virus. The data set is described as follows: Antiviral activity against Influenza virus A/Puerto Rico/8/34 H1N1 infected in dog MDCK cells assessed as reduction in matrix protein 1 expression at 20 ug/mL after 24 hrs by immunoblotting analysis relative to control. The class given is functional, A/Puerto Rico/8/1934(H1N1). Further details: scale not given: the % may be the effect or the level left. The procedure, abridged: as §3

For data set [11], the system named is MDCK. Put plainly: Restoration of GSH level in dog MDCK cells infected with Influenza virus A/Puerto Rico/8/34 H1N1 measured at 24 hrs post-infection by DTNB-based colometric assay. The class given is functional, cell-based. The following applies: Canis lupus familiaris. The procedure, abridged:
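MDCK cells, infected or mock-infected and treated, were assayed for intracellular GSH and GSSG with a glutathione assay kit at 24 h p.i. Results are in nmol per mg protein, as the mean of two experiments each in duplicate, compared against mock-infected cells.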

Data set [12] concerns MDCK. Put plainly: Cytotoxicity against dog MDCK cells assessed as morphological alterations at 20 to 40 ug/mL incubated for 24 hrs followed by compound wash out measured after 24 hrs by microscopic analysis. The class given is cell-based, Canis lupus familiaris. The method in brief:
as §1

Data set [13] relates to Influenza A virus. Put plainly: Antiviral activity against Influenza virus A/Puerto Rico/8/34 H1N1 infected in dog MDCK cells assessed as inhibition of viral replication at 10 ug/mL incubated at 1 hr post-infection measured after 24 hrs by hemagglutininating unit assay relative to control. The class given is functional. The note with it: A/Puerto Rico/8/1934(H1N1). The method in brief: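 MDCK cells infected with PR8; 1 h after adsorption they were washed, and compound (5–20 μg/ml) or DMSO was added and kept on throughout. Virus released into the supernatant was titrated by HAU assay 24 h p.i. Yield is a percentage of control infected cells given 0.02% DMSO. Means of four experiments, each in duplicate.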

For data set [14], the system named is Influenza A virus. Put plainly: Antiviral activity against Influenza virus A/Puerto Rico/8/34 H1N1 infected in dog MDCK cells at 10 ug/mL incubated for 2 hrs post-infection followed by compound washout measured after 24 hrs by hemagglutininating unit assay. The class given is functional, organism-based. The following applies: A/Puerto Rico/8/1934(H1N1). The procedure, abridged: as §2

The subject of data set [15] is Influenza A virus. The data set is described as follows: Antiviral activity against Influenza virus A/Puerto Rico/8/34 H1N1 infected in dog MDCK cells at 10 ug/mL incubated for 4 hrs post-infection followed by compound washout measured after 24 hrs by hemagglutininating unit assay. The note with it: A/Puerto Rico/8/1934(H1N1). The class given is functional, organism-based. The procedure, abridged: as §2

For data set [16], the system named is Influenza A virus. The data set is described as follows: Antiviral activity against Influenza virus A/Puerto Rico/8/34 H1N1 infected in dog MDCK cells at 10 ug/mL incubated for 6 hrs post-infection followed by compound washout measured after 24 hrs by hemagglutininating unit assay relative to control. The class given is functional, A/Puerto Rico/8/1934(H1N1). The procedure, abridged: as §2

The subject of data set [17] is Influenza A virus. Put plainly: Antiviral activity against Influenza virus A/Puerto Rico/8/34 H1N1 infected in dog MDCK cells at 10 ug/mL incubated for 8 hrs post-infection followed by compound washout measured after 24 hrs by hemagglutininating unit assay relative to control. The class given is functional, A/Puerto Rico/8/1934(H1N1). The method in brief: as §2
For data set [18], the system named is Influenza A virus. The data set is described as follows: Antiviral activity against Influenza virus A/Puerto Rico/8/34 H1N1 infected in dog MDCK cells at 10 ug/mL incubated for 24 hrs post-infection followed by compound washout measured after 24 hrs by hemagglutininating unit assay relative to control. The class given is functional, A/Puerto Rico/8/1934(H1N1). The method in brief: as §2

Data set [19] relates to Influenza A virus. Put plainly: Antiviral activity against Influenza virus A/Puerto Rico/8/34 H1N1 infected in dog MDCK cells assessed as reduction in hemagglutininin expression at 10 ug/mL after 24 hrs by immunoblotting analysis relative to control. The following applies: A/Puerto Rico/8/1934(H1N1). The class given is functional, organism-based. The procedure, abridged:
as §3

Data set [20] concerns Influenza A virus. The data set is described as follows: Antiviral activity against Influenza virus A/Puerto Rico/8/34 H1N1 infected in dog MDCK cells assessed as reduction in nucleoprotein expression at 10 ug/mL after 24 hrs by immunoblotting analysis relative to control. The following applies: A/Puerto Rico/8/1934(H1N1). The class given is functional, organism-based. The procedure, abridged:
as §3

In data set [21] the test system is Influenza A virus. Put plainly: Antiviral activity against Influenza virus A/Puerto Rico/8/34 H1N1 infected in dog MDCK cells assessed as reduction in neuraminidase expression at 10 ug/mL after 24 hrs by immunoblotting analysis relative to control. The class given is functional, A/Puerto Rico/8/1934(H1N1). Further details: scale not given: the % may be the effect or the level left. The method in brief: as §3

In data set [22] the test system is Influenza A virus. Put plainly: Antiviral activity against Influenza virus A/Puerto Rico/8/34 H1N1 infected in dog MDCK cells assessed as reduction in matrix protein 1 expression at 10 ug/mL after 24 hrs by immunoblotting analysis relative to control. The class given is functional, organism-based. The note with it: A/Puerto Rico/8/1934(H1N1). The method in brief: as §3

Data set [23] relates to MDCK. Put plainly: Inhibition of PKC/p38MAPK-mediated nuclear-cytoplasmic viral nucleoprotein export in dog MDCK cells infected with Influenza virus A/Puerto Rico/8/34 H1N1 measured at 8 hrs post-infection by inmmunofluorescence. The following applies: Canis lupus familiaris. The class given is cell-based. The method in brief: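 MDCK cells were infected with PR8 at 1 M.O.I. for single-cycle replication. At 8 h p.i. cells were fixed, permeabilized and stained with DAPI, then with anti-NP primary and FITC-conjugated secondary antibody. NP localization was assessed by fluorescence microscopy.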

The inhibition is the relative decrease from the control value, in per cent.

As to `O=C1/C(=C/c2ccc(O)c(O)c2)COC/C1=C\c1ccc(O)c(O)c1`, the Activity result is listed as “Toxic” in the data set on MDCK [1]; 30% in the data set on Influenza A virus [4]; 55% in the data set with Influenza A virus [5]; 75% in the data set with Influenza A virus [6]; 25% in the data set on Influenza A virus [7]; 56% with Influenza A virus [9]. The Activity in the data set with Influenza A virus [10] came out at 62%. Besides, the outcome in the data set on Influenza A virus [2] and in the data set with Influenza A virus [3] was inactive. For the same compound, the outcome with Influenza A virus [8] and in the data set with MDCK [11] was Active.
Regarding `O=C(/C=C/c1ccc(O)cc1)c1ccc(O)cc1O` [ISOLIQUIRITIGENIN], the Activity entry in the data set with MDCK [12] is reported as “Toxic”; with Influenza A virus [16], 30%; with Influenza A virus [17], 55%; in the data set with Influenza A virus [18], 75%; in the data set on Influenza A virus [21] it was 42%. Also, the inhibition at 10 µg/mL in the data set on Influenza A virus [13] stood at 75%. Further, the result in the data set on Influenza A virus [14], with Influenza A virus [15], in the data set on Influenza A virus [19], in the data set on Influenza A virus [20] and in the data set on Influenza A virus [22] was inactive. Also, the inhibition result in the data set on MDCK [23] is “Active”. For the same compound, the outcome with MDCK [11] was Active.
